Values without a mark were called inactive.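 How the source made its calls, unless noted: active means viability increase at or above a cutoff of the median across tested compounds plus 3 SD (cut at about 8.5% in these data, passing the limit was not always enough); inconclusive means some gains above the cutoff, reason not given; inactive means the rest.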

The nature of one experiment: Restrictive medium S. cerevisiae growth inhibition, OD615, pilot screen of yeast lifespan reduction project, restrictive growth control (AID 706;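 active means growth inhibition above a set limit, 3 SD over mean compound inhibition, in both replicates, cut at about 43% in these data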;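 further: modified DeaD lifespan yeast strain shifted to restrictive glucose medium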). To be noted: OD615, 48 h, at 10 µM, stronger effect = higher value. An outline of the steps:
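Material: modified S. cerevisiae; buffer or medium: CSMM-D glucose medium; doses: one concentration, 10 µM final, 0.25% DMSO; incubation: 48 h compound exposure at 30 °C; detection: optical density at 615 nm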
For the compound `Cc1cccc(NC(=O)c2cccnc2)c1`, the growth inhibition is 4.14%.

For `O=C(CCCOc1ccccc1)Nc1ccc2c(c1)OCCO2`, the growth inhibition is 7.45%.

As to `C=CCn1c(C(C)NC(=O)COC)nc2ccccc21` (stereo not given), the growth inhibition was -4.71%.

Regarding `CCCC(=O)N1CCN(c2ccc(C(=O)c3ccc(OC)c(Br)c3)cc2F)CC1`, the growth inhibition was -18.4%.

For the compound `CC(C)Cc1cc(C(=O)Nc2ccc(F)cc2F)no1`, the growth inhibition was -23.4%.

On to `CN1CCN(CCNC(=O)c2cc3c(=O)n(C)c4ccccc4c3n2C)CC1`, for which the growth inhibition is -20%.

Take `Cn1nc(-c2ccc(Cl)cc2)c2cc(C(=O)NCCCN3CCCC3)sc21`: the growth inhibition is 4.49%.

Take `CCOC(=O)c1c(C)oc2cc(Br)c(OC(C)C(=O)OCC)cc12` (stereo not given): the growth inhibition is -5.88%.

As for `O=C(C1CC1)N1CCc2cc(Br)cc(S(=O)(=O)NCc3ccc4c(c3)OCO4)c21`, the growth inhibition is -5.21%.

With `COc1ccc(OC)c(NC2c3ccccc3C(=O)N2Cc2ccc3c(c2)OCO3)c1` (stereo not given), the growth inhibition was -3.93%.

Take `CC1CCN(S(=O)(=O)c2ccc3c(c2)oc(=O)n3CC(=O)NCc2ccc3c(c2)OCO3)CC1`: the growth inhibition was -15.8%.

As for `COc1cccc(-n2nnc3c(=O)n(Cc4cccc(C)c4)cnc32)c1`, the growth inhibition was -5.66%.

In the case of `CCc1cc2c(NCC3CCCO3)ncnc2s1` (stereo not given), the growth inhibition was 9.07%.

`Cc1ccc(-n2nc3ccc(N)cc3n2)cc1`: the growth inhibition was 5.77%.

Take `COc1ccc(N2C(=O)C3CCCN3C2c2ccc(Cl)cc2)cc1` (stereo not given): the growth inhibition was -6.83%.

On to `CCOC(=O)c1ccc(NCn2c(=O)oc3ccccc32)cc1`, for which the growth inhibition is -15.7%.

As to `Cc1cccc(-n2ncc3c(N4CCC(C)CC4)ncnc32)c1`, the growth inhibition is 10.6%.

For `CCOC(=O)c1ccc(N2C(=O)C3ON(c4ccccc4)C(c4ccco4)C3C2=O)cc1` (stereo not given), the growth inhibition was 5.19%.

For `O=C(C1COc2ccccc2O1)N1CCn2c(nc3ccccc32)C1` (stereo not given), the growth inhibition was -3.57%.

Regarding `CN(CC(=O)N1CC=C(c2ccccc2)CC1)S(=O)(=O)c1ccc2c(c1)c(=O)n(C)c(=O)n2C`, the growth inhibition is -12.2%.

Take `CSC1=NCCN1C(=O)COc1ccccc1`: the growth inhibition was -6.09%.

For `CC(C)NC(=O)c1ccc(CS(=O)(=O)c2ccc(Br)cc2)o1`, the growth inhibition was 3.97%.

Regarding `Cc1ccc(-n2ncc3c(=O)[nH]c(SCC(=O)N4CCCC4)nc32)cc1C`, the growth inhibition is -4.8%.

On to `O=c1[nH]c(NC2CCCCC2)nnc1Cc1ccccc1`, for which the growth inhibition was -5.11%.

Consider `COc1ccc(N2CCN(Cc3nc4c(c(=O)[nH]c(=O)n4C)n3Cc3cccc(Cl)c3)CC2)cc1`, for which the growth inhibition was -12.3%.

On to `Cc1nc2scc(-c3cccs3)c2c(=O)o1`, for which the growth inhibition is 14.4%.

With `CCC1Oc2nc(SC)nnc2-c2ccccc2N1C(=O)c1ccccc1` (stereo not given), the growth inhibition was -2.26%.

Take `O=C(CSc1nc2ccccc2c(=O)n1-c1ccccc1)N1CCN(CCO)CC1`: the growth inhibition was -3.58%.

With `O=c1oc(-c2cccnc2)nc2ccccc12`, the growth inhibition is -3.38%.

In the case of `CN(C)CCNC(=O)c1cc2c(=O)n(C)c3ccccc3c2n1C`, the growth inhibition was -1.67%.

As to `CNC(=O)c1c(NC(=O)c2ccc(S(=O)(=O)N3CCOCC3)cc2)sc2c1CCC2`, the growth inhibition was -0.055%.

Turning to `O=C1c2ccccc2CCC1C(O)c1ccccn1` (stereo not given), the growth inhibition is -15.8%.

`CCCCCSc1nc2c(c(=O)[nH]c(=O)n2C)n1CC`: the growth inhibition is 1.94%.

`COC(=O)c1cc(NC(=O)c2nccnc2C(=O)O)cc(C(=O)OC)c1`: the growth inhibition was 3.16%.

For the compound `O=C(CC1Sc2ccccc2NC1=O)Nc1cccc(C(=O)O)c1` (stereo not given), the growth inhibition was 8.77%.

Take `Cc1cccc(NC(=O)COc2ccc(Br)cc2C)n1`: the growth inhibition was 1.1%.

On to `COc1cc(C(=O)Nc2ccc(N(C)C)cc2)cc(OC)c1OC`, for which the growth inhibition was -11.7%.

Turning to `CC1Cc2nc(SCC(=O)NCc3ccco3)n(-c3ccccc3)c(=O)c2S1` (stereo not given), the growth inhibition was -7.02%.

As for `O=C(Nc1cccc(Br)c1)c1cc2ccccc2o1`, the growth inhibition was -7.8%.

With `CCOCCCNC(=O)C(NC(=O)CNC(C)=O)c1ccc(Cl)cc1` (stereo not given), the growth inhibition is -12.2%.

The next experiment is described as follows: viability gain of MRP-1-high H69AR cells under doxorubicin, pilot screen, MRP-1 activator project, CellTiter-Glo, duplicate (AID 807).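 Further: compound pretreatment 18-22 h then 72 h combined with doxorubicin; 0% = doxorubicin alone and 100% = vehicle without doxorubicin.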 To be noted: H69AR viability with doxorubicin, CellTiter-Glo luminescence; at 10 µM; stronger effect = higher value.
For the compound `Cc1cccc(NC(=O)c2cccnc2)c1`, the viability increase was 1.56%.

Take `O=C(CCCOc1ccccc1)Nc1ccc2c(c1)OCCO2`: the viability increase is -4.17%.

As to `C=CCn1c(C(C)NC(=O)COC)nc2ccccc21` (stereo not given), the viability increase was -2.08%.

As for `CCCC(=O)N1CCN(c2ccc(C(=O)c3ccc(OC)c(Br)c3)cc2F)CC1`, the viability increase is -1.74%.

For the compound `CC(C)Cc1cc(C(=O)Nc2ccc(F)cc2F)no1`, the viability increase is 1.32%.

For `CN1CCN(CCNC(=O)c2cc3c(=O)n(C)c4ccccc4c3n2C)CC1`, the viability increase is -4.6%.

In the case of `Cn1nc(-c2ccc(Cl)cc2)c2cc(C(=O)NCCCN3CCCC3)sc21`, the viability increase was -8.31%.

Turning to `CCOC(=O)c1c(C)oc2cc(Br)c(OC(C)C(=O)OCC)cc12` (stereo not given), the viability increase is -0.93%.

As to `O=C(C1CC1)N1CCc2cc(Br)cc(S(=O)(=O)NCc3ccc4c(c3)OCO4)c21`, the viability increase was -1.52%.

For `COc1ccc(OC)c(NC2c3ccccc3C(=O)N2Cc2ccc3c(c2)OCO3)c1` (stereo not given), the viability increase is -0.47%.

`CC1CCN(S(=O)(=O)c2ccc3c(c2)oc(=O)n3CC(=O)NCc2ccc3c(c2)OCO3)CC1`: the viability increase is 4.02%.

Take `COc1cccc(-n2nnc3c(=O)n(Cc4cccc(C)c4)cnc32)c1`: the viability increase was 0.31%.

Take `CCc1cc2c(NCC3CCCO3)ncnc2s1` (stereo not given): the viability increase is 0.8%.

Consider `Cc1ccc(-n2nc3ccc(N)cc3n2)cc1`, for which the viability increase was -5.26%.

As for `COc1ccc(N2C(=O)C3CCCN3C2c2ccc(Cl)cc2)cc1` (stereo not given), the viability increase was -2.6%.

With `CCOC(=O)c1ccc(NCn2c(=O)oc3ccccc32)cc1`, the viability increase is -4.09%.

Consider `Cc1cccc(-n2ncc3c(N4CCC(C)CC4)ncnc32)c1`, for which the viability increase is 4.21%.

For the compound `CCOC(=O)c1ccc(N2C(=O)C3ON(c4ccccc4)C(c4ccco4)C3C2=O)cc1` (stereo not given), the viability increase is -4.17%.

Take `O=C(C1COc2ccccc2O1)N1CCn2c(nc3ccccc32)C1` (stereo not given): the viability increase is -2.64%.

As for `CN(CC(=O)N1CC=C(c2ccccc2)CC1)S(=O)(=O)c1ccc2c(c1)c(=O)n(C)c(=O)n2C`, the viability increase is -3.46%.

For `CSC1=NCCN1C(=O)COc1ccccc1`, the viability increase is 1.95%.

As for `CC(C)NC(=O)c1ccc(CS(=O)(=O)c2ccc(Br)cc2)o1`, the viability increase is -1.73%.

Take `Cc1ccc(-n2ncc3c(=O)[nH]c(SCC(=O)N4CCCC4)nc32)cc1C`: the viability increase was -4.32%.

Regarding `O=c1[nH]c(NC2CCCCC2)nnc1Cc1ccccc1`, the viability increase was 0.04%.

With `COc1ccc(N2CCN(Cc3nc4c(c(=O)[nH]c(=O)n4C)n3Cc3cccc(Cl)c3)CC2)cc1`, the viability increase is -3.93%.

For `Cc1nc2scc(-c3cccs3)c2c(=O)o1`, the viability increase was -1.96%.

Take `CCC1Oc2nc(SC)nnc2-c2ccccc2N1C(=O)c1ccccc1` (stereo not given): the viability increase was -5.16%.

`O=C(CSc1nc2ccccc2c(=O)n1-c1ccccc1)N1CCN(CCO)CC1`: the viability increase is -2.9%.

Consider `O=c1oc(-c2cccnc2)nc2ccccc12`, for which the viability increase is -0.21%.

As for `CN(C)CCNC(=O)c1cc2c(=O)n(C)c3ccccc3c2n1C`, the viability increase is -5.64%.

For `CNC(=O)c1c(NC(=O)c2ccc(S(=O)(=O)N3CCOCC3)cc2)sc2c1CCC2`, the viability increase was -0.97%.

Turning to `O=C1c2ccccc2CCC1C(O)c1ccccn1` (stereo not given), the viability increase is -3.89%.

Turning to `CCCCCSc1nc2c(c(=O)[nH]c(=O)n2C)n1CC`, the viability increase was -3.9%.

In the case of `COC(=O)c1cc(NC(=O)c2nccnc2C(=O)O)cc(C(=O)OC)c1`, the viability increase is -1.21%.

Regarding `O=C(CC1Sc2ccccc2NC1=O)Nc1cccc(C(=O)O)c1` (stereo not given), the viability increase was -0.43%.

For `Cc1cccc(NC(=O)COc2ccc(Br)cc2C)n1`, the viability increase is 1.07%.

Take `COc1cc(C(=O)Nc2ccc(N(C)C)cc2)cc(OC)c1OC`: the viability increase was -5.23%.

Take `CC1Cc2nc(SCC(=O)NCc3ccco3)n(-c3ccccc3)c(=O)c2S1` (stereo not given): the viability increase was -4.56%.

On to `O=C(Nc1cccc(Br)c1)c1cc2ccccc2o1`, for which the viability increase was -5%.

On to `CCOCCCNC(=O)C(NC(=O)CNC(C)=O)c1ccc(Cl)cc1` (stereo not given), for which the viability increase is -0.33%.

These data come from PubChem BioAssay.
